According to ChEMBL document CHEMBL1914395, “Design, synthesis, and biological evaluation of callophycin A and analogues as potential chemopreventive and anticancer agents” (Bioorg Med Chem, 2011):

What was measured:
[1] = target: NAD(P)H dehydrogenase [quinone] 1 (Mus musculus) (UniProt Q64669); test: Induction of quinone reductase 1 activity in mouse Hepa-1c1c7 cells at 50 uM by MTT assay relative to untreated control; format: cell-based
In short: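 Hepa 1c1c7 murine hepatoma cells treated with compound at 50 μM. QR1 measured by NADPH-dependent, menadiol-mediated reduction of MTT to formazan. Protein measured by crystal violet staining of identical plates. Specific activity is nmol formazan per mg protein per min. Induction ratio is treated versus DMSO-treated control.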

[2] = target: NAD(P)H dehydrogenase [quinone] 1 (Mus musculus) (UniProt Q64669); test: Induction of quinone reductase 1 activity in mouse Hepa-1c1c7 cells assessed as cell survival at 50 uM by MTT assay relative to control; format: cell-based
[3] = target: T1, Aromatase (Homo sapiens, UniProt P11511); test: Inhibition of aromatase at 50 uM after 10 mins preincubation by plate reader relative to control
T1 sequence (P11511 whole entry): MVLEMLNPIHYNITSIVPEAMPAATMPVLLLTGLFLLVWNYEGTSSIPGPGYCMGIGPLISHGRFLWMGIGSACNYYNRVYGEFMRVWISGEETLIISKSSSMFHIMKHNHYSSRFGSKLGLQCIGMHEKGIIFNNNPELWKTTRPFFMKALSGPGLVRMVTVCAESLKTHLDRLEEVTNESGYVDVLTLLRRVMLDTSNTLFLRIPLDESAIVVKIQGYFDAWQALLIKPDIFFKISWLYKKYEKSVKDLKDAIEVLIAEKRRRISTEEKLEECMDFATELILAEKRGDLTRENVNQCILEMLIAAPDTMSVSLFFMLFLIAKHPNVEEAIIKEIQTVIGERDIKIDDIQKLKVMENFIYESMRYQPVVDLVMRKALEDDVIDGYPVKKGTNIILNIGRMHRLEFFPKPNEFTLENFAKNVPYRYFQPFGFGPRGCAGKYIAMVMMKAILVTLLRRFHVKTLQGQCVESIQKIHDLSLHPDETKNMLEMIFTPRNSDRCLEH
In short: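 CYP19 enzyme. Compound pre-incubated 10 min with an NADPH-regenerating system (NADP+, glucose 6-phosphate, G6PDH, MgCl2, albumin) in 50 mM potassium phosphate pH 7.4. Enzyme and 0.4 μM dibenzylfluorescein substrate then added, 30 min at 37 °C. Quenched with 2 N NaOH and incubated a further 2 h at 37 °C. Fluorescence read at ex 485/em 530 nm. Compound tested at 50 μM.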

[4] = target: T2, Nitric oxide synthase, inducible (Mus musculus) (UniProt P29477); test: Inhibition of iNOS-mediated nitric oxide production in LPS-stimulated mouse RAW 264.7 cells at 50 uM pretreated 15 mins before LPS challenge measured after 20 hrs relative to control; format: cell-based
T2 sequence (whole entry): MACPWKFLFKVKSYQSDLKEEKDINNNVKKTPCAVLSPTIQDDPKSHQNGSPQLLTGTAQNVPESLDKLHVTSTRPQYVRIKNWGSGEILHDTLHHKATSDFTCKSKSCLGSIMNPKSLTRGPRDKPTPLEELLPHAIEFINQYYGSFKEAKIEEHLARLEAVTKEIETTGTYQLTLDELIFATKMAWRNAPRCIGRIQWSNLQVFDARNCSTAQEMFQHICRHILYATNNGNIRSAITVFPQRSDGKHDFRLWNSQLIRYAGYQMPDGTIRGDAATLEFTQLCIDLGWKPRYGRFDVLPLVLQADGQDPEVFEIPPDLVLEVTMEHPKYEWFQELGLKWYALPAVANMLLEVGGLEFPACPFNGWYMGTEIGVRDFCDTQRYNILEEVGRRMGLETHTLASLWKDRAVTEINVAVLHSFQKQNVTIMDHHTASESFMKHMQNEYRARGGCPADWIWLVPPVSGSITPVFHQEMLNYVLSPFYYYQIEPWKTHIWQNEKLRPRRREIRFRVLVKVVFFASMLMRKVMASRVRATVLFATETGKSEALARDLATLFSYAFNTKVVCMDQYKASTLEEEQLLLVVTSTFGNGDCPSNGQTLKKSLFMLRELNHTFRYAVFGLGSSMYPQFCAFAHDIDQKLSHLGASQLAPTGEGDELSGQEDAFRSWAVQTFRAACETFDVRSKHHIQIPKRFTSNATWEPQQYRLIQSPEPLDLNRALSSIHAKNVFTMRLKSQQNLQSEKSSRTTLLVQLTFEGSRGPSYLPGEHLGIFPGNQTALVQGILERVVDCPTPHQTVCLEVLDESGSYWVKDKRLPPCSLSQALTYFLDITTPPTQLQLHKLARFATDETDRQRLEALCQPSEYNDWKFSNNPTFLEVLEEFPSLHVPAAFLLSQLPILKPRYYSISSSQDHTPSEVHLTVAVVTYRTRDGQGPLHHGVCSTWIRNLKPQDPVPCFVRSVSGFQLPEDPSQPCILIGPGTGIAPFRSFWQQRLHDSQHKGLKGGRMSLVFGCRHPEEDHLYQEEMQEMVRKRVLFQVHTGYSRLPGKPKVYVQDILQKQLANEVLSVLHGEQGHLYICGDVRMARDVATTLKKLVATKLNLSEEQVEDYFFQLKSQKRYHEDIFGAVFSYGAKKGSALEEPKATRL
In short: (§1)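 RAW 264.7 cells cultured 24 h at 37°C, then given serially diluted compounds for 15 min before LPS (1 μg/mL) for 20 h. Nitrite in the medium measured with Griess reagent at 540 nm against a sodium nitrite standard curve. Cytotoxicity checked by SRB under the same conditions.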

[5] = target: T2, Nitric oxide synthase, inducible (Mus musculus); test: Inhibition of iNOS-mediated nitric oxide production in LPS-stimulated mouse RAW 264.7 cells assessed as cell survival at 50 uM pretreated 15 mins before LPS challenge measured after 20 hrs relative to control; format: cell-based
In short: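 RAW 264.7 cells were incubated at 37°C, 5% CO2 for 24 h. They were then exposed to compound for 15 min before LPS (1 μg/mL) was added for 20 h. Cytotoxicity was measured by SRB staining under the same conditions. Survival is expressed as % relative to vehicle-treated controls at 50 μM.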

[6] = system: HEK293; test: Inhibition of TNF-alpha-induced NFkappaB activation in human HEK293 cells at 50 uM after 6 hrs by luciferase assay relative to control; format: cell-based
In short: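 Cells incubated 6 h with TNFα plus test compound, then luciferase activity measured. Results expressed as percent of TNFα-treated control. Screening concentration 50 μM.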

[7] = system: HEK293; test: Inhibition of TNF-alpha-induced NFkappaB activation in human HEK293 cells assessed as cell survival at 50 uM after 6 hrs by luciferase assay relative to control; format: cell-based
[8] = system: MCF7; test: Antiproliferative activity against human MCF7 cells assessed as survival at 50 uM after 72 hrs by SRB assay relative to control; format: functional; settings: MCF7, 72 h, read-out: Survival
In short: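 MCF7 cells (1 × 10^4 per well) were plated onto compound and kept at 37°C, 5% CO2 for 72 h. Cells were fixed in 10% TCA for 30 min and stained with 0.4% SRB in 1% acetic acid for 30 min. Bound dye was dissolved in 10 mM Tris (pH 10.0) and read at 515 nm. Survival is given as % of DMSO-treated controls, screened at 50 μM.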

[9] = target: T3, Nitric oxide synthase, inducible (Mus musculus, UniProt P29477); test: Inhibition of iNOS-mediated nitric oxide production in LPS-stimulated mouse RAW 264.7 cells pretreated 15 mins before LPS challenge measured after 20 hrs relative to control; format: cell-based; in short: as §1
T3 sequence (P29477 whole entry): T2 sequence (whole entry)

Chain of NAD(P)H dehydrogenase [quinone] 1 (Mus musculus) (Q64669 whole entry): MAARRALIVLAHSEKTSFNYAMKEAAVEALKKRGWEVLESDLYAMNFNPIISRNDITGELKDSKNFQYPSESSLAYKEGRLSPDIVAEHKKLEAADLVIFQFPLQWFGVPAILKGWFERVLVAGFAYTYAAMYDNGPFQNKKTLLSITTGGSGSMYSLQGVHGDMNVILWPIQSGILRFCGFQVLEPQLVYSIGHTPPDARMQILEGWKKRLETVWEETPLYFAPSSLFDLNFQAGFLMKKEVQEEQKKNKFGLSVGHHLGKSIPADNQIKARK

COC(=O)[C@@H]1Cc2c([nH]c3ccccc23)CN1S(C)(=O)=O
Ratio [1]: 1.6
Survival [2]: 85.8%
inhibition at 50 µM [3]: 30.5%
inhibition [4]: 10.6%
Survival [5]: 91.9%
inhibition [6]: 38.6%
Survival [7]: 153%
viability at 50 µM [8]: 72.5%

CS(=O)(=O)N1Cc2[nH]c3ccccc3c2C[C@H]1C(=O)O
Ratio [1]: 1.1
Survival [2]: 96.7%
inhibition at 50 µM [3]: 26.5%
inhibition [4]: 6.4%
Survival [5]: 94.2%
inhibition [6]: 51.1%
Survival [7]: 256%

O=C(O)[C@H]1Cc2c([nH]c3ccccc23)CN1Cc1ccccc1
Ratio [1]: 1.8
Survival [2]: 108%
inhibition at 50 µM [3]: 19.2%
inhibition [4]: 9.9%
Survival [5]: 109%
inhibition [6]: 41.8%
Survival [7]: 89.5%

Cc1ccc(S(=O)(=O)N2Cc3[nH]c4ccccc4c3C[C@@H]2C(=O)O)cc1
Ratio [1]: 1.2
Survival [2]: 93.8%
inhibition at 50 µM [3]: 23%
inhibition [4]: 2.9%
Survival [5]: 102%
inhibition [6]: 26%
Survival [7]: 195%
viability at 50 µM [8]: 99.8%

O=C(O)[C@@H]1Cc2c([nH]c3ccccc23)CN1S(=O)(=O)c1ccc(Br)cc1
Ratio [1]: 1.3
Survival [2]: 97.8%
inhibition at 50 µM [3]: 23.2%
inhibition [4]: 50%
Survival [5]: 80.6%
IC50 [9]: 49.7 µM
inhibition [6]: 55.4%
Survival [7]: 247%
viability at 50 µM [8]: 77%

COC(=O)[C@H]1Cc2c([nH]c3ccccc23)CN1Cc1ccc(OCc2ccccc2)cc1
Ratio [1]: 1.4
Survival [2]: 85.4%
inhibition at 50 µM [3]: 27.3%
inhibition [4]: 75.9%
Survival [5]: 86.8%
IC50 [9]: 29.4 µM
inhibition [6]: 40.5%
Survival [7]: 91%
viability at 50 µM [8]: 96.7%

CS(=O)(=O)N1Cc2[nH]c3ccccc3c2C[C@@H]1C(=O)O
Ratio [1]: 1.9
Survival [2]: 80.6%
inhibition at 50 µM [3]: 30.7%
inhibition [4]: 5%
Survival [5]: 93.1%
inhibition [6]: -2.3%
Survival [7]: 178%
viability at 50 µM [8]: 88.7%

C#CCN1Cc2[nH]c3ccccc3c2C[C@H]1C(=O)OC
Ratio [1]: 1.7
Survival [2]: 89.6%
inhibition at 50 µM [3]: 24.4%
inhibition [4]: 22.3%
Survival [5]: 84.4%
inhibition [6]: 21.1%
Survival [7]: 117%
viability at 50 µM [8]: 81.1%

C#CCN1Cc2[nH]c3ccccc3c2C[C@@H]1C(=O)O
Ratio [1]: 1.6
Survival [2]: 94.6%
inhibition at 50 µM [3]: 23.5%
inhibition [4]: 16.4%
Survival [5]: 87.9%
inhibition [6]: -7.7%
Survival [7]: 72.7%
viability at 50 µM [8]: 107%

O=C(O)[C@@H]1Cc2c([nH]c3ccccc23)CN1 [CYCLOMETHYLTRYPTOPHAN]
Ratio [1]: 1.1
Survival [2]: 99.2%
inhibition at 50 µM [3]: 20.7%
inhibition [4]: 2%
Survival [5]: 100%
inhibition [6]: 4.6%
Survival [7]: 103%

Cc1ccc(S(=O)(=O)N2Cc3[nH]c4ccccc4c3C[C@H]2C(=O)O)cc1
Ratio [1]: 1.4
Survival [2]: 88.8%
inhibition at 50 µM [3]: 16.9%
inhibition [4]: 7%
Survival [5]: 85.5%
inhibition [6]: 42.5%
Survival [7]: 272%
viability at 50 µM [8]: 96.5%

O=C(O)[C@H]1Cc2c([nH]c3ccccc23)CN1S(=O)(=O)c1ccc(Br)cc1
Ratio [1]: 1.3
Survival [2]: 88.3%
inhibition at 50 µM [3]: 32.3%
inhibition [4]: 56.2%
Survival [5]: 103%
IC50 [9]: 46.1 µM
inhibition [6]: 50.9%
Survival [7]: 252%
viability at 50 µM [8]: 91.2%

COC(=O)[C@H]1Cc2c([nH]c3ccccc23)CN1S(=O)(=O)c1ccc(C)cc1
Ratio [1]: 1.3
Survival [2]: 85.8%
inhibition at 50 µM [3]: 28.2%
inhibition [4]: 7.4%
Survival [5]: 91.4%
inhibition [6]: 25.2%
Survival [7]: 114%

O=C(O)[C@H]1Cc2c([nH]c3ccccc23)CN1Cc1ccc(O)cc1
Ratio [1]: 1.5
Survival [2]: 91.2%
inhibition at 50 µM [3]: 38.4%
inhibition [4]: 27.8%
Survival [5]: 94.7%
inhibition [6]: 54.6%
Survival [7]: 133%
viability at 50 µM [8]: 71.1%

O=C(O)[C@H]1Cc2c([nH]c3ccccc23)CN1
Ratio [1]: 0.8
Survival [2]: 90.7%
inhibition at 50 µM [3]: 34.9%
inhibition [4]: 3.5%
Survival [5]: 95.9%
Survival [7]: 95.4%

COC(=O)[C@H]1Cc2c([nH]c3ccccc23)CN1CC1CC1
Ratio [1]: 1.8
Survival [2]: 81.8%
inhibition at 50 µM [3]: 37.9%
inhibition [4]: 5.6%
Survival [5]: 124%
inhibition [6]: 29.9%
Survival [7]: 254%
viability at 50 µM [8]: 102%

C=CCOC(=O)N1Cc2[nH]c3ccccc3c2C[C@@H]1C(=O)O
Ratio [1]: 1.9
Survival [2]: 93.8%
inhibition at 50 µM [3]: 32.9%
inhibition [4]: -4%
Survival [5]: 134%
inhibition [6]: 49.4%
Survival [7]: 204%
viability at 50 µM [8]: 102%

O=C(O)[C@H]1Cc2c([nH]c3ccccc23)CN1CC1CC1
Ratio [1]: 1.8
Survival [2]: 102%
inhibition at 50 µM [3]: 31.5%
Survival [5]: 130%
inhibition [6]: 48.4%
Survival [7]: 169%
viability at 50 µM [8]: 113%

COC(=O)[C@@H]1Cc2c([nH]c3ccccc23)CN1Cc1ccc(OCc2ccccc2)cc1
Ratio [1]: 1.8
Survival [2]: 72.8%
inhibition at 50 µM [3]: 28%
inhibition [4]: 58%
Survival [5]: 93.9%
IC50 [9]: 39.2 µM
inhibition [6]: 24.7%
Survival [7]: 99.7%
